Test results: ChEMBL document CHEMBL1124598, “Benzofuro[2,3-c]pyridin-6-ols: synthesis, affinity for opioid-receptor subtypes, and antinociceptive activity” (J Med Chem, 1989)

Each compound was assayed on Mus musculus (assay: Analgesic activity 30 min after subcutaneous administration in mouse by using PQW test). Settings: sc, 0.5 h.
Format: functional
Summary of the method: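 Male CF-1 mice (18-23 g), ten per dose; compound given sc, then 30 min later phenylquinone 3.75 mg/kg in 5% aqueous ethanol ip. Mice observed 10 min in free-moving cages for abdominal stretching. ED50 determined with 95% confidence limits.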

SMILES | ED50 [µmol/kg]
CC[C@@]12CCN(CC3CCC3)C[C@@H]1Oc1ccc(O)cc12 | 0.00145
CCCN1CC[C@@]2(CC)c3cc(O)ccc3O[C@H]2C1 | 0.0051
CC[C@@]12CCN(CC3CC3)C[C@@H]1Oc1ccc(O)cc12 | 0.00119
CC[C@@]12CCN(CCc3ccccc3)C[C@@H]1Oc1ccc(O)cc12 | 0.00037
CC[C@@]12CCN(CC3CCCC3)C[C@@H]1Oc1ccc(O)cc12 | 0.0521
CC[C@@]12CCN(Cc3ccoc3)C[C@@H]1Oc1ccc(O)cc12 | 0.0512
CC[C@@]12CCN(C)C[C@@H]1Oc1ccc(O)cc12 | 0.005
CC[C@@]12CCN(CC3CCCO3)C[C@@H]1Oc1ccc(O)cc12 (some centres undefined) | 0.005
CC[C@@]12CCN(Cc3ccco3)C[C@@H]1Oc1ccc(O)cc12 | 0.0908
